This passage reports MIC results from ChEMBL document CHEMBL1212777, “Novel VIM metallo-beta-lactamase variant from clinical isolates of Enterobacteriaceae from Algeria” (2010).

What all share (format): functional
For test [1], the system named is Klebsiella pneumoniae. Briefly: Antimicrobial activity against Klebsiella pneumoniae 2878 strain expressing beta-lactamase VIM-19 by microdilution method in presence of 2 ug/ml clavulanic acid. In outline: (§1)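 Clinical isolates from intensive care patients. MICs by dilution on Mueller-Hinton agar, inoculum 10^4 CFU per spot, read after growth and interpreted by CA-SFM guidelines. Where the line names an inhibitor, it was held at a fixed level: clavulanic acid 2 μg/ml, tazobactam 4 μg/ml, or EDTA 0.4 mM.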

The subject of test [2] is Escherichia coli. Briefly: Antimicrobial activity against Escherichia coli DH5alpha harbouring plasmid BK-VIM-19 expressing beta-lactamase VIM-19 by microdilution method in presence of 2 ug/ml clavulanic acid. An outline of the steps: (§2)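 MIC by dilution on Mueller-Hinton agar, inoculum 10^4 CFU per spot, interpreted by CA-SFM guidelines. Inhibitor combinations where tested: clavulanic acid 2 μg/ml, tazobactam 4 μg/ml, EDTA 0.4 mM. Transconjugants came from rifampin-resistant E. coli C600 selected on rifampin 300 μg/ml plus cefotaxime 0.5 μg/ml. Transformants came from electroporation into E. coli DH5α selected on cefotaxime 0.5 μg/ml.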

Test [3] has as its system Escherichia coli. Briefly: Antimicrobial activity against Escherichia coli DH5alpha 2878 transformant expressing beta-lactamase VIM-19 by microdilution method. In outline:
as §2

Test [4] concerns Escherichia coli. Briefly: Antimicrobial activity against Escherichia coli DH5alpha 2878 transformant expressing beta-lactamase VIM-19 by microdilution method in presence of 2 ug/ml clavulanic acid. In outline: as §2
The test system of test [5] is Providencia stuartii. Briefly: Antimicrobial activity against Providencia stuartii 6858 strain expressing beta-lactamase VIM-19 by microdilution method. In outline: as §1
Test [6] deals with Klebsiella pneumoniae. Briefly: Antimicrobial activity against Klebsiella pneumoniae 2878 strain expressing beta-lactamase VIM-19 by microdilution method. An outline of the steps: as §1
Test [7] deals with Escherichia coli. Briefly: Antimicrobial activity against Escherichia coli 2603 strain expressing beta-lactamase VIM-19 by microdilution method. An outline of the steps:
as §1

Test [8] relates to Klebsiella pneumoniae. The experiment in a line: Antimicrobial activity against Klebsiella pneumoniae 6828 strain expressing beta-lactamase VIM-19 by microdilution method. An outline of the steps:
as §1

Test [9] concerns Escherichia coli. The experiment in a line: Antimicrobial activity against Escherichia coli DH5alpha harbouring plasmid BK-VIM-19 expressing beta-lactamase VIM-19 by microdilution method. In outline: as §2
Test [10] concerns Escherichia coli. The experiment in a line: Antimicrobial activity against Escherichia coli harbouring plasmid BK-CMV expressing beta-lactamase VIM-19 by microdilution method. An outline of the steps:
as §2

In test [11] the test system is Providencia stuartii. Briefly: Antimicrobial activity against Providencia stuartii 6858 strain expressing beta-lactamase VIM-19 by microdilution method in presence of 2 ug/ml clavulanic acid. An outline of the steps: as §1
Test [12] relates to Escherichia coli. The experiment in a line: Antimicrobial activity against Escherichia coli 2603 strain expressing beta-lactamase VIM-19 by microdilution method in presence of 2 ug/ml clavulanic acid. In outline: as §1
The test system of test [13] is Escherichia coli. The experiment in a line: Antimicrobial activity against Escherichia coli 138 expressing beta-lactamase VIM-19 by microdilution method. An outline of the steps:
as §1

In test [14] the test system is Escherichia coli. Briefly: Antimicrobial activity against Escherichia coli 138 expressing beta-lactamase VIM-19 by microdilution method in presence of 2 ug/ml clavulanic acid. An outline of the steps: as §1
The subject of test [15] is Escherichia coli. Briefly: Antimicrobial activity against Escherichia coli C600 2878 transconjugate expressing beta-lactamase VIM-19 by microdilution method. In outline:
as §2

For test [16], the system named is Klebsiella pneumoniae. Briefly: Antimicrobial activity against Klebsiella pneumoniae 6828 strain expressing beta-lactamase VIM-19 by microdilution method in presence of 2 ug/ml clavulanic acid. In outline: as §1
In test [17] the test system is Escherichia coli. Briefly: Antimicrobial activity against Escherichia coli C600 2878 transconjugate expressing beta-lactamase VIM-19 by microdilution method in presence of 2 ug/ml clavulanic acid. An outline of the steps:
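Rifampin-resistant E. coli C600 recipient mated with the clinical strain. Transconjugants were selected on agar with rifampin 300 μg/ml plus cefotaxime 0.5 μg/ml. MICs by dilution on Mueller-Hinton agar, inoculum 10^4 CFU per spot, CA-SFM interpretation. Inhibitor at a fixed level: clavulanic acid 2 μg/ml or EDTA 0.4 mM.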

Test [18] has as its system Escherichia coli. The experiment in a line: Antimicrobial activity against Escherichia coli harbouring plasmidBK-CMV expressing beta-lactamase VIM-19 […] in presence of 2 ug/ml clavulanic acid.
In test [19] the test system is Escherichia coli. Briefly: Antimicrobial activity against Escherichia coli 2603 strain expressing beta-lactamase VIM-19 […] in presence of 4 ug/ml Tazobactam.
In test [20] the test system is Klebsiella pneumoniae. The experiment in a line: Antimicrobial activity against Klebsiella pneumoniae 2878 strain expressing beta-lactamase VIM-19 by microdilution method in presence of 4 ug/ml Tazobactam. In outline: as §1
The subject of test [21] is Escherichia coli. The experiment in a line: Antimicrobial activity against Escherichia coli harbouring plasmidBK-CMV expressing beta-lactamase VIM-19 […] in presence of 4 ug/ml Tazobactam.
Test [22] concerns Providencia stuartii. The experiment in a line: Antimicrobial activity against Providencia stuartii 6858 strain expressing beta-lactamase VIM-19 by microdilution method in presence of 4 ug/ml Tazobactam. In outline: as §1
Test [23] has as its system Escherichia coli. The experiment in a line: Antimicrobial activity against Escherichia coli C600 2878 transconjugate expressing beta-lactamase VIM-19 by microdilution method in presence of 4 ug/ml Tazobactam. An outline of the steps:
as §2

Test [24] relates to Klebsiella pneumoniae. The experiment in a line: Antimicrobial activity against Klebsiella pneumoniae 6828 strain expressing beta-lactamase VIM-19 […] in presence of 4 ug/ml Tazobactam.
Test [25] deals with Escherichia coli. Briefly: Antimicrobial activity against Escherichia coli DH5alpha harbouring plasmid BK-VIM-19 expressing beta-lactamase VIM-19 by microdilution method in presence of 4 ug/ml Tazobactam. An outline of the steps: as §2
For test [26], the system named is Escherichia coli. The experiment in a line: Antimicrobial activity against Escherichia coli DH5alpha 2878 transformant expressing beta-lactamase VIM-19 […] in presence of 4 ug/ml Tazobactam.
Test [27] concerns Escherichia coli. Briefly: Antimicrobial activity against Escherichia coli 138 expressing beta-lactamase VIM-19 by microdilution method in presence of 4 ug/ml Tazobactam. An outline of the steps:
as §2

In brackets after ≈: the same amount, converted by molar mass.

Consider `CC1(C)S[C@@H]2[C@H](NC(=O)[C@H](N)c3ccc(O)cc3)C(=O)N2[C@H]1C(=O)O` [AMOXICILLIN], for which the MIC in the test with Klebsiella pneumoniae [1], in the test on Escherichia coli [2], with Escherichia coli [3], in the test on Escherichia coli [4], against Providencia stuartii [5] and in the test on Klebsiella pneumoniae [6] was greater than 2050 µg/mL each time. Also, the MIC against Escherichia coli [7] is greater than 2050 µg/mL; against Klebsiella pneumoniae [8] it was greater than 2050 µg/mL; against Escherichia coli [9], greater than 2050 µg/mL; against Escherichia coli [10], 4 µg/mL (≈ 10.9 µM); in the test with Providencia stuartii [11], greater than 2050 µg/mL; with Escherichia coli [12], greater than 2050 µg/mL. The MIC in the test on Escherichia coli [13] is greater than 2050 µg/mL; in the test with Escherichia coli [14] it was greater than 2050 µg/mL; against Escherichia coli [15], greater than 2050 µg/mL; in the test on Klebsiella pneumoniae [16], greater than 2050 µg/mL; in the test on Escherichia coli [17] it was greater than 2050 µg/mL; in the test on Escherichia coli [18], 4 µg/mL.

As to `CCN1CCN(C(=O)N[C@@H](C(=O)N[C@@H]2C(=O)N3[C@@H]2SC(C)(C)[C@@H]3C(=O)O)c2ccccc2)C(=O)C1=O` [PIPERACILLIN], the MIC worked out at 1020 µg/mL in the test on Escherichia coli [19]; 2050 µg/mL with Klebsiella pneumoniae [20]; 2 µg/mL with Escherichia coli [21]; 256 µg/mL in the test on Providencia stuartii [22]; 1020 µg/mL (≈ 1980 µM) against Escherichia coli [3]; 256 µg/mL (≈ 495 µM) with Providencia stuartii [5]. In addition, the MIC is 2050 µg/mL (≈ 3960 µM) in the test with Klebsiella pneumoniae [6]; greater than 2050 µg/mL in the test with Escherichia coli [7]; 512 µg/mL with Escherichia coli [23]; 1020 µg/mL (≈ 1980 µM) against Klebsiella pneumoniae [8]; 512 µg/mL (≈ 989 µM) with Escherichia coli [9]; 2 µg/mL (≈ 3.86 µM) against Escherichia coli [10]. Further, the MIC with Klebsiella pneumoniae [24] was 1020 µg/mL; against Escherichia coli [13] it was greater than 2050 µg/mL; with Escherichia coli [15] it was 512 µg/mL (≈ 989 µM); with Escherichia coli [25], 512 µg/mL; with Escherichia coli [26], 1020 µg/mL; in the test on Escherichia coli [27], 2050 µg/mL.
